Two compounds from ChEMBL document CHEMBL4376884, “Toward a Rational Design of Polyamine-Based Zinc-Chelating Agents for Cancer Therapies” (J Med Chem, 2020) can be followed below.

The source made the active and inactive calls. The calls are words filed in the database; no cut-off is given here.

A short description of assay [1]: Metal chelating activity assessed as Zn2+-compound complex formation by measuring stability constant for ZnL(OH) in 0.15M NaCl at 298.1K by potentiometric titration analysis. The gist of the method: (§1)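 Glass-electrode potentiometric titration with an Ag/AgCl reference in saturated KCl. The electrode was calibrated as an [H+] probe against standardized HCl with CO₂-free NaOH, using Gran's method (pKw 13.73(1)). Range was pH 2.0–11.0, with metal and ligand at 1×10⁻³ to 5×10⁻³ M in 1:1 ratio. At least two curves per compound were merged and fitted with HYPERQUAD.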

Assay [2] deals with LN-229. Nature of the assay: Cell cycle arrest in human LN229 cells assessed as cell accumulation at G1 phase at 10 uM incubated for 24 hrs by propidium iodide staining based flow cytometry analysis relative to control. Format: functional.
In assay [3] the test system is LN-229. Nature of the assay: Antiproliferative activity against human LN229 cells assessed as reduction in cell viability at 10 uM incubated for 48 hrs by cell titer-glo assay. It is filed as functional, cell-based. The gist of the method: (§2)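 Cells plated and treated 24 h later with 10 µM compound for 48 h; viable cells quantified by CellTiter-Glo ATP luminescence. Expressed as percentage of viable cells relative to untreated; mean ± SD of three independent experiments, each in triplicate.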

Assay [4] in a line: Metal chelating activity assessed as Zn2+-compound complex formation by measuring stability constant for ZnHL using pre-Zn2+-complexed compound (ZnL) in 0.15M NaCl at 298.1K by potentiometric titration analysis. The gist of the method: as §1
In assay [5] the test system is PC-3. In words: Cell cycle arrest in human PC3 cells assessed as cell accumulation at G1 phase at 10 uM incubated for 48 hrs by propidium iodide staining based flow cytometry analysis relative to control. It is filed as functional.
Assay [6] is described as follows: Metal chelating activity assessed as Zn2+-compound complex formation by measuring stability constant for ZnL(OH) using pre-Zn2+-complexed compound (ZnL) in 0.15M NaCl at 298.1K by potentiometric titration analysis. In outline:
as §1

The test system of assay [7] is LN-229. Nature of the assay: Induction of cell morphological changes in human LN229 cells assessed as random membrane blebbing at 10 uM incubated for 24 to 48 hrs by phase contrast microscopy. It is filed as functional, cell-based. In outline: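 LN229 and PC3 cells exposed to 10 µM compound for the indicated time-points, then imaged live by phase-contrast microscopy for morphology.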

Assay [8] in a line: Metal chelating activity assessed as Zn2+-compound complex formation by measuring stability constant for ZnHL in 0.15M NaCl at 298.1K by potentiometric titration analysis. The gist of the method:
as §1

In assay [9] the test system is SW480. Nature of the assay: Induction of apoptosis in human SW480 cells assessed as increase in caspase-3/7 activation at 10 uM incubated for 48 hrs by luminometric caspase-glo 3/7 assay. Format: functional, cell-based. In outline:
(§3)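 Cells in RPMI or DMEM with 10% heat-inactivated FBS and penicillin/streptomycin, 37 °C, 5% CO2, treated with 10 µM compound for 48 h. Caspase-3 and caspase-7 activity read by luminescent Caspase-Glo 3/7 assay, reported as fold induction over untreated cells; mean ± SD of three independent experiments, each in triplicate.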

The test system of assay [10] is PC-3. Nature of the assay: Inhibition of colony formation in human PC3 cells at 10 uM incubated for 4 hrs by crystal violet staining based colony counting method. It is filed as functional, cell-based. In outline:
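LN229 and PC3 cells treated for 4 h with compound (10 µM) or with etoposide (30 µM positive control), washed, trypsinized and replated at 3000 cells per 60-mm plate. Colonies grown 7–10 days, fixed and stained with 0.5% crystal violet in 70% ethanol, and counted. Reported as percent of control; four independent experiments, each in duplicate.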

In assay [11] the test system is U-87 MG. Nature of the assay: Antiproliferative activity against human U87MG cells assessed as reduction in cell viability at 10 uM incubated for 48 hrs by cell titer-glo assay. Format: functional, cell-based. The conditions noted are these: U-87MG ATCC. In outline:
as §2

The test system of assay [12] is PC-3. Nature of the assay: Induction of apoptosis in human PC3 cells assessed as increase in caspase-3/7 activation at 10 uM incubated for 48 hrs by luminometric caspase-glo 3/7 assay. It is filed as functional, cell-based. The gist of the method: as §3
Assay [13] relates to LN-229. In words: Antiproliferative activity against human LN229 cells assessed as reduction in cell viability incubated for 48 hrs by cell titer-glo assay. Format: functional, cell-based. Conditions: LN-229, 48 h. The gist of the method:
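Dose-response: cells plated, treated 24 h later for 48 h, then ATP measured by CellTiter-Glo luminescence. IC50 given as mean ± SD from three independent experiments, each in triplicate. Fibroblasts came from individuals. Cells were kept in RPMI or DMEM with 10% heat-inactivated FBS and penicillin/streptomycin at 37 °C, 5% CO2.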

Assay [14] relates to PC-3. Nature of the assay: Induction of cellular senescence in human PC3 cells assessed as cells with irregular shape at 10 uM incubated for 24 hrs by phase contrast microscopy. It is filed as functional, cell-based. The gist of the method:
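LN229 and PC3 cells, 12×10^4 per well in 6-well plates, treated with 10 µM compound for 24 h. Senescence-associated β-gal staining: fixed in 2% formaldehyde/0.2% glutaraldehyde for 10 min at RT, stained with 1 mg/mL X-gal at 37 °C for 24 h without CO2. Blue cells counted in at least 10 fields at 10x and given as percent of total; four independent experiments. Morphology viewed by phase contrast at ×100.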

Assay [15] can be described thus: Metal chelating activity assessed as Zn2+-compound complex formation by measuring stability constant for ZnL in 0.15M NaCl at 298.1K by potentiometric titration analysis. In outline:
as §1

Assay [16] relates to LN-229. In words: Metal chelating activity in human LN229 cells assessed as decrease in intracellular concentration of labile zinc ions by measuring reduction in zinquin-Zn2+ complex formation incubated for 12 hrs followed by incubation with fluorophore-zinquin for 30 mins by spectrofluorometric analysis. It is filed as cell-based. The gist of the method: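 LN229 cells were treated 12 h, trypsinized, pelleted and checked by Trypan Blue. Then 6x10⁶ cells in 1 mL PBS were loaded with Zinquin 25 μM for 30 min at 37 °C in the dark. Fluorescence was read at ex 370/em 475 nm with a 400–600 nm scan, normalized to cell number, untreated set to 100; four independent experiments.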

Assay [17] in a line: Metal chelating activity assessed as Zn2+-compound complex formation by measuring stability constant for ZnL(OH) in 0.15M NaCl and hydroalcoholic solutions (H2O/EtOH 70:30) at 298.1K by potentiometric titration analysis. In outline:
as §1

Assay [18] can be described thus: Metal chelating activity assessed as Zn2+-compound complex formation by measuring stability constant for ZnL(OH) using pre-Zn2+-complexed compound (ZnL) in 0.15M NaCl and hydroalcoholic solutions (H2O/EtOH 70:30) at 298.1K by potentiometric titration analysis. The gist of the method:
as §1

Assay [19] can be described thus: Metal chelating activity assessed as Zn2+-compound complex formation by measuring stability constant for ZnL in 0.15M NaCl and hydroalcoholic solutions (H2O/EtOH 70:30) at 298.1K by potentiometric titration analysis. The gist of the method:
as §1

In the case of `c1ccc(CNCCN(CCNCc2ccccn2)Cc2ccc3ccccc3c2)nc1`, the log K was 2.25 in [1]; 3.65 in assay [4]; -10.8 in assay [6]; 16.7 in assay [8]; 13 in assay [15]. Moreover, the Activity is 63.1% in assay [2], 73.4% in [5] and “Dose-dependent effect” in assay [16]. In addition, the outcome in assay [3], in assay [7], in assay [9], in assay [11], in assay [12] and in [14] was Active. Besides, the inhibition result in [10] was “inactive”. Also, the 50% inhibitory concentration (IC50) in assay [13] is 6.3 µM.
For `CN(CCNCc1ccccn1)CCNCc1ccccn1`, the results for the Activity in assay [2], in assay [5] and in [16] were 62.1%, 57.2% and “Dose-dependent effect”, respectively. The result in assay [3], in assay [7], in [9], in [11], in assay [12] and in assay [14] was Active. Besides, the log K in assay [17] is 2.81; in assay [18] it was -10.6; in assay [19], 13.4. In addition, the inhibition entry in assay [10] is “inactive”. The IC50 in [13] was 6.84 µM.
